Laboratory results: ChEMBL document CHEMBL1129932, “Novel naphthalene derivatives as inhibitors of human immunoglobulin E antibody production” (J Med Chem, 1997)

Experiments:
[1] = Inhibitory activity against IgE antibody production in PBMC; assay type: functional; conditions: Homo sapiens
Outline: (§1)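 Human PBMC from healthy donors (final 2×10^6 cells/mL) were cultured in triplicate in RPMI 1640 with 10% FCS, 2 mM glutamine and penicillin/streptomycin. On day 0 they received IL-4 0.1 μg/mL, IL-10 0.2 μg/mL and α-CD40 2 μg/mL, with or without compound. After 14 days, IgE in the medium was measured by ELISA. Suppression (%) = (without − with compound)/without × 100, and IC50 was given for active compounds.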

[2] = In vitro inhibition of IgG antibody production in human PBMC cultured with alpha-CD40, IL-4 and IL-10 at 3 uM concentration […]; assay type: functional
[3] = In vitro inhibition of IgE antibody production in human PBMC cultured with alpha-CD40, IL-4 and IL-10 at 3 uM concentration; assay type: functional; outline: as §1
[4] = Tested for human PBMC cell viability, cultured with alpha-CD40, IL-4 and IL-10 at 3 uM; assay type: functional
Outline: (§2)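 Viability was read in the same 14-day PBMC cultures (2×10^6 cells/mL, triplicate) with IL-4 0.1 μg/mL, IL-10 0.2 μg/mL and α-CD40 2 μg/mL. After the medium was removed, alamar blue was added for 2 h and fluorescence was read (excitation 530 nm, emission 590 nm). Suppression (%) = (without − with compound)/without × 100.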

[5] = Inhibitory activity against IgG antibody production in PBMC; assay type: functional; conditions: Homo sapiens
Outline: (§3)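 Human PBMC from healthy donors (final 2×10^6 cells/mL, triplicate) were cultured in RPMI 1640 with 10% FCS, glutamine and antibiotics. IL-4 (0.1 μg/mL), IL-10 (0.2 μg/mL) and α-CD40 (2 μg/mL) were added on day 0, with or without compound. After 14 days, IgG in the medium was measured by ELISA. Suppression (%) = (level without − level with compound)/level without × 100.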

[6] = In vitro inhibition of IgE antibody production in human PBMC cultured with alpha-CD40, IL-4 and IL-10 at 3 uM concentration […]; assay type: functional
[7] = Tested for human PBMC cell viability, cultured with alpha-CD40, IL-4 and IL-10 at 3 uM (a negative number means enhancement of cell viability); assay type: functional; outline: as §2
Homo sapiens = species on record: Homo sapiens; assay: Compound was tested for inhibition of PGE-2 production by human lung fibroblast WI-38 stimulated with interleukin-1-alpha (IL-1alpha) and [Ca2+] ionophore A-23187; assay type: functional
Outline: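 WI-38 human lung fibroblasts (2×10^5 cells/mL) were grown to confluence over 4 days, then serum-starved overnight in medium with 0.5% BSA. Medium was replaced with 0.5% BSA medium containing IL-1α 10 ng/mL, with or without compound, and incubated overnight at 37 °C. Released PGE2 was measured by ELISA kit.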

[8] = Compound was tested for inhibition of IgE production on human PBMC culture after treating with IL-4, HC; assay type: functional
Outline: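 PBMC at a final 2×10^6 cells/mL were cultured in triplicate in RPMI 1640 with 10% FCS, 2 mM glutamine and penicillin/streptomycin. IL-4 (0.1 μg/mL) and HC (1 μM) were added on day 0, with or without compound. After 14 days, IgE in the medium was measured by ELISA. Suppression (%) = (level without compound − level with compound)/level without compound × 100.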

[9] = Compound was tested for inhibition of IgE production on human PBMC culture after treating with IL-4, alpha-CD40, IL-10; assay type: functional; outline: as §1
[10] = In vitro inhibition of IgG antibody production in human PBMC cultured with alpha-CD40, IL-4 and IL-10 at 3 uM concentration; assay type: functional; outline: as §3
RBL-1 [11] = assay: Compound was tested for inhibition of LTB4 production by rat basophilic leukemia cells (RBL-1) stimulated with A-23187; assay type: functional, cell-based
Outline: (§4)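 RBL-1 cells were maintained in DMEM with 10% FCS. Cells were preincubated with or without compound for 10 min at 37 °C, then stimulated with A23187 at a final 2 μM for 5 min. The reaction was stopped, and LTB4 in the centrifuged supernatant was measured by ELISA kit.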

[12] = In vitro inhibition of IgE antibody production in human PBMC cultured with alpha-CD40, IL-4 and IL-10 at 3 uM concentration (negative means enhancement of antibody biosynthesis); assay type: functional; outline: as §1
[13] = Inhibitory activity against IgE antibody production in PMBC cells; assay type: functional, cell-based; conditions: Homo sapiens; outline: as §1
B-cell line = assay: Compound was tested for inhibition of IgE production on mouse B cells after treating with IL-4, LPS; assay type: functional, cell-based
Outline: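 B cells came from DBA/2 splenocytes depleted with anti-mouse T cell serum plus rabbit complement, then fractionated by gradient centrifugation. They were cultured in RPMI 1640 with 10% FCS and LPS at a final 2 μg/mL. After 1 day, mouse IL-4 was added at a final 50 ng/mL. Culture continued for 6 days, and IgE in the media was measured by ELISA.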

RBL-1 [14] = assay: Compound was tested for inhibition of LTB4 production by rat basophilic leukemia cells(RBL-1) stimulated with A-23187; assay type: functional, cell-based; outline: as §4

SMILES	Suppression [2] [%]	Suppression [3] [%]	Cell viability [7]	Suppression [10] [%]	also measured
O=C(Nc1ccccc1C(=O)O)c1ccc(Oc2ccc3cc(O)ccc3c2)cc1	-8.7	76.6	–	–	IC50 [1]: 1200 nM; Cell viability [4]: 5.2; IC50 [5]: > 10000 nM
O=C(Nc1ccccc1C(=O)O)c1cccc(Oc2ccc3ccccc3c2)c1	-16	–	-23.6	–	Suppression [6]: -26.2%
O=C(CCc1ccc(Oc2ccc3ccccc3c2)cc1)Nc1ccccc1C(=O)O	-41.2	8.5	-2.9	–	–
O=C(Cc1ccc(Oc2ccc3ccccc3c2)cc1)Nc1ccccc1C(=O)O	–	86.6	–	31.2	IC50 (Homo sapiens): 10000 nM; IC50 [8]: 1900 nM; IC50 [9]: 600 nM; Cell viability [4]: 11.4; IC50 (RBL-1 [11]): 700 nM; IC50 [5]: 4300 nM
NC(=O)c1ccccc1NC(=O)c1ccc(Oc2ccc3ccccc3c2)cc1	–	8.6	–	10.8	Cell viability [4]: 7.3
CC(C)(C(=O)Nc1ccccc1C(=O)O)c1ccc(Oc2ccc3ccccc3c2)cc1	-5.4	–	-11.3	–	Suppression [12]: -30.4%
O=C(O)c1ccc(NC(=O)c2ccc(Oc3ccc4ccccc4c3)cc2)cc1	–	–	-16.1	24.4	Suppression [6]: 6.4%
O=C(Nc1ccccc1C(=O)O)c1ccc(COc2ccc3ccccc3c2)cc1	-16.1	–	–	–	IC50 (Homo sapiens): < 1000 nM; IC50 [9]: > 3000 nM; Suppression [12]: -6.1%
CN(C(=O)c1ccc(Oc2ccc3ccccc3c2)cc1)c1ccccc1C(=O)O	–	–	-5.1	10.1	Suppression [6]: -27.7%
O=C(O)c1ccc(Oc2ccc3ccccc3c2)cc1	-4.8	–	–	–	Suppression [6]: -4.6%
O=C(Nc1ccccc1C(=O)O)c1ccc(Oc2ccc3ccccc3c2)c([N+](=O)[O-])c1	–	93	–	36.9	Cell viability [4]: 19.1
O=C(Nc1ccccc1C(=O)O)c1ccc(Oc2cccc3ccccc23)cc1	–	96.9	-6.5	64.7	IC50 [1]: 1570 nM; IC50 [5]: 2320 nM
O=C(O)c1ccccc1C(=O)Nc1ccc(Oc2ccc3ccccc3c2)cc1	-23.1	–	–	–	Suppression [6]: -11.8%; Cell viability [4]: 1.5
O=C(Nc1ccccc1C(=O)O)c1ccc(Oc2ccccc2)cc1	-1.8	46	-1.4	–	IC50 [13]: 3280 nM; IC50 [5]: > 10000 nM
O=C(CCCC1CC1/C=C/c1ccc2ccccc2c1)Nc1ccccc1C(=O)O (centres undefined)	-0.5	63	-2.6%	–	IC50 [1]: 1880 nM; IC50 [5]: > 10000 nM
O=C(O)c1ccccc1NCc1ccc(Oc2ccc3ccccc3c2)cc1	-4.5	21.9	-1.7	–	–
O=C(O)c1cccc(NC(=O)c2ccc(Oc3ccc4ccccc4c3)cc2)c1	–	–	-14.5	2.5	Suppression [6]: -29.6%
O=C(Cc1ccc(Oc2ccc3cc(OCc4ccccc4)ccc3c2)cc1)Nc1ccccc1C(=O)O	–	95.1	–	91.7	IC50 (B-cell line): 12 nM; IC50 [9]: 8.3 nM; Cell viability [4]: 58.2; IC50 (RBL-1 [11]): 1200 nM; IC50 [5]: 42 nM
O=C(Nc1ccccc1C(=O)O)c1ccc(Oc2ccc3ccccc3c2)cc1	-16.9	64.8	-7.4	–	IC50 (Homo sapiens): 10000 nM; IC50 [9]: 1300 nM; IC50 (RBL-1 [14]): 400 nM; IC50 [5]: 38000 nM
O=C(Nc1ccccc1C(=O)O)c1ccc(C(=O)c2ccc3ccccc3c2)cc1	–	10.3	–	5.4	–
CC(C(=O)Nc1ccccc1C(=O)O)c1ccc(Oc2ccc3ccccc3c2)cc1 (centres undefined)	-15.9	8.7	-2.1	–	–
O=C(Nc1ccccc1C(=O)O)c1ccc(Cc2ccc3ccccc3c2)cc1	-21.1	9.5	-1.1	–	–
Nc1ccccc1NC(=O)c1ccc(Oc2ccc3ccccc3c2)cc1	–	31.6	–	3.3	Cell viability [4]: -9.3
O=C(Nc1ccccc1-c1nn[nH]n1)c1ccc(Oc2ccc3ccccc3c2)cc1	-18.7	–	-13.6	–	Suppression [6]: -74.5%
O=C(Nc1ccccc1C(=O)O)c1ccc(Sc2ccc3ccccc3c2)cc1	-2.8	25.8	–	–	–
